# Experimental data collected from several papers.
# Protocols differ between the studies behind these lines.
# Organism: Mycobacterium tuberculosis
# Observed: microbial growth
Structure (SMILES),test,test system,conditions,MIC
CO[C@H]1/C=C/O[C@@]2(C)Oc3c(C)c(O)c4c(O)c(c(/C=N/N5CCN(C)CC5)c(O)c4c3C2=O)NC(=O)/C(C)=C\C=C\[C@H](C)[C@H](O)[C@@H](C)[C@@H](O)[C@@H](C)[C@H](OC(C)=O)[C@@H]1C,,H37RV,14 days,0.17 µg/mL
O=C(O)c1cc(O)c2c(c1)C(=O)c1cccc(O)c1C2=O,resazurin,H37RV,,> 320 µM
CC[C@@H](CO)NCCN[C@@H](CC)CO,,H37RV,14 days,0.78 µg/mL
CC[C@@H](CO)NCCN[C@@H](CC)CO,,H37RV,7 days,0.8 µg/mL
CCOC(=O)c1c(NC(=O)c2cc(C(F)(F)F)cc(C(F)(F)F)c2)sc2c1CCN(CC)C2,resazurin,H37RV,,> 200 µM
CO[C@H]1/C=C/O[C@@]2(C)Oc3c(C)c(O)c4c(O)c(c(/C=N/N5CCN(C)CC5)c(O)c4c3C2=O)NC(=O)/C(C)=C\C=C\[C@H](C)[C@H](O)[C@@H](C)[C@@H](O)[C@@H](C)[C@H](OC(C)=O)[C@@H]1C,resazurin,ATCC35801 ERDMAN,7 days,0.05 µg/mL
CCOC(=O)c1c(NC(=O)c2cc(C(F)(F)F)cc(C(F)(F)F)c2)sc2c1CCN(C(=O)OC(C)(C)C)C2,resazurin,H37RV,,< 100 µM
O=C1c2cccc(O)c2C(=O)c2c(O)cc(CO)cc21,resazurin,H37RV,,> 320 µM
CCN1CCc2c(sc(N)c2C(=O)NC23CC4CC(CC(C4)C2)C3)C1,resazurin,H37RV,,> 200 µM
COc1cccc2c1C(=O)c1c(O)c3c(c(O)c1C2=O)C[C@@](O)(C(=O)CO)C[C@@H]3O[C@H]1C[C@H](N)[C@H](O)[C@H](C)O1,resazurin,H37RV,,5 µM
